Source: PubChem BioAssay (Sanford-Burnham Center for Chemical Genomics)
Apaf-1 act: activators of human Apaf-1 apoptosome. Apaf-1 apoptosome caspase-3 activation, DEVD-Rh110 fluorescence; active compounds read low. O14727. actives 0.31% (n = 330,000). activity change, negative = activation, % at 20 µM. AID 489031;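 active = activity change at or below -40% at 20 µM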
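Assay system – biochemical Apaf-1 apoptosome reconstitution · Medium – 20 mM HEPES buffer, pH 7.5, containing CHAPS and BSA · Incubation – 30 min preincubation, 50 min reaction, room temperature · Measured by – Caspase-3-released Rh110 fluorescence, 540 nm emission, 480 nm excitation · Read-out – Caspase-3 cleavage activity downstream of Apaf-1 activation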
Rh110 interf act: interferes with Rh110 fluorescence, flagging false Apaf-1 activators; fluorescence interference (activity change), % at 20 µM, hits read low; 980 tested, under 10 active; shares compounds with Apaf-1 act; Rh110 fluorescence interference, quenched caspase reaction, Ex480/Em540;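 active = mean activity change at or below -40% when tested at 20 µM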
Apaf-1 act conf: Apaf-1 (human) activation, single-dose confirmed; actives 5% (n = 980); shares compounds with Apaf-1 act; activity change, negative = activation, % at 20 µM; AID 504617; reconstituted apoptosome caspase-3 activity, DEVD-Rh110 fluorescence; active compounds read low;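 active = mean activity change at or below -40%, meaning activation of 40% or more, at 20 µM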
Of the large screens only hits and unclear results are named; the others gave an inactive call (follow-up assays come after a bar, where shown). A selection follows.

CC1(C)OC(C)(C)/C(=C/Nc2ccc(O)cc2)C1=O	none
Cc1ccc2c(c1)c(=O)c1c3n2CCN(C(=O)CCl)C3CC1 (centres undefined)	none
COc1cc([N+](=O)[O-])c2ncsc2c1	Apaf-1 act -58.5 | Rh110 interf act inactive | Apaf-1 act conf inactive
CCCCn1nnc(NC(=O)Cc2ccc(Cl)cc2)n1	Apaf-1 act -95 | Rh110 interf act inactive | Apaf-1 act conf inactive
CSc1cccc(NC(=O)c2cccc3cccnc23)c1	Apaf-1 act -72.5 | Rh110 interf act inactive | Apaf-1 act conf inactive
CC1=C(C#N)C(=O)N(C2CCS(=O)(=O)C2)C(=O)/C1=C\c1ccco1 (centres undefined)	none
CC1=CC2=NC(=O)/C(=C/c3coc4ccc(Cl)cc4c3=O)C(=N)N2O1	Apaf-1 act -522 | Rh110 interf act inactive | Apaf-1 act conf inactive
CCN1/C(=C/c2ccc3ccccc3[n+]2CC)C=Cc2ccccc21	none
CCC(C)Sc1cccc(-c2nc3cc(C)ccn3c2NC2CCCCC2)c1 (centres undefined)	none
CCC(CO)Oc1cc(NCc2cccc(C)c2)c2ncn(C(C)C)c2c1 (centres undefined)	none
O=[N+]([O-])c1ccc(O)c(C=Nc2cccc3ncccc23)c1	none
NS(=O)(=O)c1ccc(CCNC(=O)CCS(=O)(=O)c2ccc(Br)cc2)cc1	Apaf-1 act -214
COc1ccc2nc3ccccc3nc2c1N	none
CCOC(=O)C1=C(CN2CCN(c3ccc(F)cc3)CC2)NC(=O)NC1c1cccs1 (centres undefined)	none
CC(=O)C1=C(c2cccc([N+](=O)[O-])c2)N(C(C)=O)n2c(C)nnc2S1	none
CCCCCCSc1ccc([C@@H]2[C@H]3C(=O)N(CC)C(=O)[C@H]3[C@]3(C(=O)OC)CCCN23)cc1	Apaf-1 act -225 | Rh110 interf act inactive | Apaf-1 act conf inactive
c1ccc([C@H]2CNCCN2CCc2cccc3ccccc23)cc1	none
O=[N+]([O-])c1ccc(O)c(C=Nc2cccc3ccccc23)c1	none
COc1ccc(S(=O)(=O)NCc2ccc3c(c2)cc(C)n3C)cc1	none
Cc1cccc(NC2=C(NCCO)C(=O)c3ccccc3C2=O)c1	none
COc1cccc(C(C[N+](=O)[O-])c2c(C)[nH]n(-c3ccccc3)c2=O)c1 (centres undefined)	none
CCCN1CCN(C(=O)C2CCN(S(=O)(=O)c3c(C)noc3/C=C/c3ccc(C)cc3)CC2)CC1	none
O=C1C(=O)c2ccc(-c3ccccc3)cc2-c2ccccc21	none
O=C(O)CCN1C(=O)/C(=C2\C(=O)N(Cc3ccccc3Cl)c3ccccc32)SC1=S	Apaf-1 act -121 | Rh110 interf act inactive | Apaf-1 act conf inactive
COCCNC(=O)c1cc2nc(-c3ccccc3)cc(C)n2n1	Apaf-1 act -169 | Rh110 interf act inactive | Apaf-1 act conf inactive
COc1ccc(N)cc1-n1c(C)ccc1C	none
COc1ccc(-c2nn(-c3ccccc3)cc2/C=C(/C#N)C(N)=O)cc1[N+](=O)[O-]	Apaf-1 act -57 | Rh110 interf act inactive | Apaf-1 act conf inactive
COC(=O)c1ccc(-c2ccc(C(c3c(C)[nH][nH]c3=O)c3c(C)[nH][nH]c3=O)o2)cc1	none
C#CCOCCOCCOCCNc1nc(N2CCN(C(=O)CCCCCCCCCCNC(=O)[C@@H](CCSC)n3cc(CCO)nn3)CC2)nc(N2CCN(C(=O)CCCCCCCCCCNC(=O)[C@H](CO)n3cc(CCCCCN)nn3)CC2)n1	none
O=C1c2ccccc2-c2nnc(-c3ccc(O)cc3)cc21	none
O=C1C(N2CCOCC2)=C(n2nnc3ccccc32)C(=O)c2ccccc21	none
C#CCOCCOCCOCCNc1nc(N2CCN(C(=O)CCCCCCCCCCNC(=O)[C@@H](CCSC)n3cc(CCO)nn3)CC2)nc(N2CCN(C(=O)CCCCCCCCCCNC(=O)[C@H]([C@@H](C)CC)n3cc(CCCCCN)nn3)CC2)n1	none
C=C(C)Cc1c(C)c(C#N)c2[nH]c3ccccc3n2c1=O	none
O=C1CSC(c2cccnc2)N1CC1CC1 (centres undefined)	Apaf-1 act -112 | Rh110 interf act inactive | Apaf-1 act conf inactive
O=C(c1ccc(Cl)c(S(=O)(=O)N2CCCCCC2)c1)N1CCCC(C(F)(F)F)C1 (centres undefined)	none
CC1CCN(C(=O)CSc2nnc(Cn3c(=O)sc4ccccc43)n2C)CC1	none
COc1cc(CNc2ccc(O)cc2)cc(Br)c1OCc1ccccc1F	none
CCOc1ccc(NC(=S)Nc2cccc3cnccc23)cc1	none
CN(Cc1ccc(F)cc1)C(=O)CNC(=O)c1cccs1	none
CC(C)C[C@@H](C(=O)NC1CCN(Cc2ccccc2)CC1)N1C(=O)N2CCc3c([nH]c4ccccc34)[C@@]2(C)C1=O	none
O=C(c1ccccc1)C(O)c1ccccc1 (centres undefined)	Apaf-1 act -41 | Rh110 interf act inactive | Apaf-1 act conf inactive
O=C(CNc1cccc2ccccc12)N/N=C/C(Br)=C/c1ccccc1	none
CCOc1ccccc1OCCC(=O)NNC(=O)Cn1nc(C)cc1C	Apaf-1 act -81.5 | Rh110 interf act inactive | Apaf-1 act conf inactive
COc1cc(NC(=O)c2ccnc(N)c2)cc(C(=O)Nc2cccc(C(F)(F)F)c2)c1	Apaf-1 act -261 | Rh110 interf act inactive | Apaf-1 act conf inactive
CC[n+]1c(/C=C/N(C)c2ccccc2)n(-c2ccccc2)c2ccc(-c3nc4ccccc4s3)cc21	none
O=C1Nc2cc(Cl)c(Cl)cc2N(O)N1c1cccc(Cl)c1	none
CCN(CC)C(=O)C(=O)c1c(-c2ccccc2)[nH]c2ccccc12	Apaf-1 act -509.5 | Rh110 interf act inactive | Apaf-1 act conf inactive
C#CCOCCOCCOCCNc1nc(N2CCOCC2)nc(N2CCN(C(=O)[C@H](CCCCN)n3cc(CN)nn3)CC2)n1	none
CC(Sc1ccc2ccccc2n1)C(=O)O (centres undefined)	none
CC(=O)c1ccc2c(c1)C1C=CCC1C(c1ccncc1)N2 (centres undefined)	none
CN(Cc1cnc2nc(N)nc(N)c2n1)c1ccc(C(=O)N[C@@H](CCC(=O)O)C(=O)O)cc1	none
CC(=O)c1c(C)[nH]c(C(=O)CSc2ccc(F)cc2)c1C	Apaf-1 act -213 | Rh110 interf act inactive | Apaf-1 act conf inactive
CCCCc1nc(N2CCN(C(=O)c3ccco3)CC2)c(C#N)c2c1CCCC2	none
Cc1ccc(/C=C2\SC(=S)N(CCC(=O)NNC(=O)c3ccc(O)cc3)C2=O)cc1	Apaf-1 act -63 | Rh110 interf act inactive | Apaf-1 act conf inactive
O=C1C=C(Nc2cccc3cccnc23)c2ccccc2C1=O	none
Cc1cc(C(=O)OCC(=O)Nc2ccccc2C#N)c(C)o1	Apaf-1 act -45.5 | Rh110 interf act inactive | Apaf-1 act conf inactive
Oc1c(Br)cc(Br)cc1C=Nc1cccc2ncccc12	none
CN(CC(=O)Nc1ccccc1N1CCOCC1)CC(=O)Nc1ccc(F)c(F)c1F	Apaf-1 act -72 | Rh110 interf act inactive | Apaf-1 act conf inactive
